Source: paper PMC4917231 (MedChemComm, 2016)

Assays:
[1] = Tissue distribution study in mice after IP dosing; type: in vivo; settings: 20 mg/kg IP
Method in brief: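 Non-tumour-bearing mice received a single IP dose of test compound at 20 mg kg⁻¹, given as a 1 mg ml⁻¹ formulation in 10:10:80 DMSO:Tween80:water. Compound residence in tissues was followed after dosing.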

[2] = system: Raji Burkitt B-cell lymphoma; assay: 96h MTT assay using Raji Burkitt B-cell lymphoma; type: cell-based; settings: Homo sapiens, Raji cells

detectability in tissues seven days after IP administration [1] | EC50 [2] | Compound
detectable in all tissues |  | CC(C)Cc1nn(C)c(=O)c2c(SCCCO)n(Cc3ccc(C#CCCCOc4ccc(C[C@H](N)C(=O)O)cc4)c4ccccc34)cc12 [Compound 10]
 | ~100 nM | CC(C)Cc1nn(C)c(=O)c2c(SCCCO)n(Cc3ccc(NCCCCCNC(=O)[C@@H](N)CCC(N)=O)nc3)cc12 [Compound 12]
